Measurements published in ChEMBL document CHEMBL2021856 (ACS Med Chem Lett, 2011).

Assays:
Format in all cases: functional, cell-based
[1] = target: T1, 5-hydroxytryptamine receptor 2C (Homo sapiens) (UniProt P28335); assay: Agonist activity at human 5HT2C receptor expressed in HEK293 cells assessed as calcium flux measured every sec for 3 mins by FLIPR assay relative to 5HT
T1 sequence (whole entry): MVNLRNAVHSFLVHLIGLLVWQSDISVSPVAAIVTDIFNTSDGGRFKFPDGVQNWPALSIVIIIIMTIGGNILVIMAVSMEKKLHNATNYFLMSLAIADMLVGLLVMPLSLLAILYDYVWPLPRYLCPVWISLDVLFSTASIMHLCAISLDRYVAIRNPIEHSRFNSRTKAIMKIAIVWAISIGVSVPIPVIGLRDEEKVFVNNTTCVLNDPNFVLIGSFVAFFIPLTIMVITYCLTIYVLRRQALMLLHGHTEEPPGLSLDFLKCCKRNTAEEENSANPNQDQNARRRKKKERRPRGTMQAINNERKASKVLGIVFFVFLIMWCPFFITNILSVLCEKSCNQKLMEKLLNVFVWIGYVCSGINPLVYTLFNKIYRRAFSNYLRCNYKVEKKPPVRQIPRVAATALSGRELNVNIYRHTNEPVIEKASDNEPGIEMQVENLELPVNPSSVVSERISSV
How it was run: (§1)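 Calcium flux (Gαq-mediated) in HEK-293 cells stably expressing human 5-HT2A, 5-HT2B or 5-HT2C (INI isoform). […] Racemic trans mixtures were tested unless otherwise stated.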

[2] = target: T2, 5-hydroxytryptamine receptor 2B (Homo sapiens, UniProt P41595); assay: Agonist activity at human 5HT2B receptor expressed in HEK293 cells assessed as calcium flux measured every sec for 3 mins by FLIPR assay
T2 sequence (P41595 whole entry): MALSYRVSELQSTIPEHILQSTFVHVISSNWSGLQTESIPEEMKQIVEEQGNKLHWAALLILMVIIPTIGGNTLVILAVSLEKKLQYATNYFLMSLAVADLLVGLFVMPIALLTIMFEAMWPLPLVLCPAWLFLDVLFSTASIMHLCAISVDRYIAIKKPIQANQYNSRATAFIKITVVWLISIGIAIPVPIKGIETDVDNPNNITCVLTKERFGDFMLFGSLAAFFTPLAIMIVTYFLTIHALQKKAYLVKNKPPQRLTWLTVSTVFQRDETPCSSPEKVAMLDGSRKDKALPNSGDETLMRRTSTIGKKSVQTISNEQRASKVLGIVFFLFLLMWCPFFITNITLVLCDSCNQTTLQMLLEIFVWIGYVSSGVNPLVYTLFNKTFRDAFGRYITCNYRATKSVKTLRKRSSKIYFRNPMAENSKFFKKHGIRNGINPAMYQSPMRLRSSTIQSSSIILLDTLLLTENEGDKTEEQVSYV

[3] = target: T3, 5-hydroxytryptamine receptor 2A (Homo sapiens, UniProt P28223); assay: Agonist activity at human 5HT2A receptor expressed in HEK293 cells assessed as calcium flux measured every sec for 3 mins by FLIPR assay
T3 sequence (P28223 whole entry): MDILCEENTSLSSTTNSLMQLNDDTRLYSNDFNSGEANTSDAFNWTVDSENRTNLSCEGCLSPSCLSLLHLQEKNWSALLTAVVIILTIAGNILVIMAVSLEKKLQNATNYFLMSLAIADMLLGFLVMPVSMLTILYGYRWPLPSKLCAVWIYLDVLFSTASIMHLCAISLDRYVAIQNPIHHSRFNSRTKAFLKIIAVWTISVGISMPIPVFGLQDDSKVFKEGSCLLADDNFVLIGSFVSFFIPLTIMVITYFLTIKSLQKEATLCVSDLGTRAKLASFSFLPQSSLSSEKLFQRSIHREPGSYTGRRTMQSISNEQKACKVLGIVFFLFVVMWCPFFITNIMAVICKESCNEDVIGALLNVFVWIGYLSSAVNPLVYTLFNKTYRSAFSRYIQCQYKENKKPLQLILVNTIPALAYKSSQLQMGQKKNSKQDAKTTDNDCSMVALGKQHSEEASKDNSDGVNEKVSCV

[4] = target: T4, 5-hydroxytryptamine receptor 2C (Homo sapiens, UniProt P28335); assay: Agonist activity at human 5HT2C receptor expressed in HEK293 cells assessed as calcium flux measured every sec for 3 mins by FLIPR assay
T4 sequence (P28335 whole entry): T1 sequence (whole entry)

[5] = target: T2, 5-hydroxytryptamine receptor 2B; assay: Agonist activity at human 5HT2B receptor expressed in HEK293 cells assessed as calcium flux measured every sec for 3 mins by FLIPR assay relative to 5HT; how it was run: as §1
[6] = target: T3, 5-hydroxytryptamine receptor 2A; assay: Agonist activity at human 5HT2A receptor expressed in HEK293 cells assessed as calcium flux measured every sec for 3 mins by FLIPR assay relative to 5HT; how it was run: as §1

| SMILES | Emax [1] [%] | EC50 ([2]; hek293) | EC50 ([3]; hek293) | EC50 ([4]; read-out: EC50) [nM] | EC50 ([4]; hek293) | EC50 ([2]; read-out: EC50) [nM] | Emax [5] [%] | EC50 ([3]; read-out: EC50) [nM] | Emax [6] [%] |
| --- | --- | --- | --- | --- | --- | --- | --- | --- | --- |
| NC[C@H]1C[C@@H]1c1ccccc1OCC1CC1 (racemic) | 60 |  |  |  |  |  |  |  |  |
| Cl.NC[C@@H]1C[C@H]1c1ccccc1OCC1CC1 | 51 | Not Active | Not Active | 978 |  |  |  |  |  |
| COc1ccc(-c2cccc(C)c2)cc1[C@H]1C[C@@H]1CN.Cl (racemic) | 69 | Not Active | Not Active | 8710 |  |  |  |  |  |
| Cc1ccc(OCC(C)C)c([C@H]2C[C@@H]2CN)c1.Cl (racemic) |  | Not Active | Not Active |  | Not Active |  |  |  |  |
| Cl.NC[C@H]1C[C@@H]1c1ccccc1OCc1ccccc1 (racemic) | 74 |  | Not Active | 304 |  | 1080 | 20 |  |  |
| COc1ccc(-c2ccccc2)cc1[C@H]1C[C@@H]1CN.Cl (racemic) | 64 | Not Active | Not Active | 3800 |  |  |  |  |  |
| CCCCCOc1ccccc1[C@H]1C[C@@H]1CN.Cl (racemic) |  | Not Active | Not Active |  | Not Active |  |  |  |  |
| CCCOc1ccccc1[C@H]1C[C@@H]1CN.Cl (racemic) | 70 |  | Not Active | 24 |  | 304 | 16 |  |  |
| COc1ccc(-c2ccc(F)cc2)cc1[C@H]1C[C@@H]1CN.Cl (racemic) | 83 | Not Active | Not Active | 2190 |  |  |  |  |  |
| Cl.NC[C@H]1C[C@@H]1c1ccccc1OCC1CCC1 (racemic) | 31 | Not Active | Not Active | 1210 |  |  |  |  |  |
| CCCCc1ccc(-c2ccc(OC)c([C@H]3C[C@@H]3CN)c2)cc1.Cl (racemic) |  | Not Active | Not Active |  | Not Active |  |  |  |  |
| CC(C)COc1ccccc1[C@H]1C[C@@H]1CN.Cl (racemic) | 84 | Not Active | Not Active | 254 |  |  |  |  |  |
| COc1ccc(-c2ccccc2C)cc1[C@H]1C[C@@H]1CN.Cl (racemic) | 67 | Not Active | Not Active | 3470 |  |  |  |  |  |
| CCOc1ccccc1[C@H]1C[C@@H]1CN (racemic) | 99 |  |  | 18 |  | 331 | 48 | 3020 | 64 |
| COc1ccc(-c2ccccc2F)cc1[C@H]1C[C@@H]1CN.Cl (racemic) | 69 | Not Active | Not Active | 3310 |  |  |  |  |  |
| Cl.NC[C@H]1C[C@@H]1c1ccccc1OCC1CCCCC1 (racemic) |  | Not Active | Not Active |  | Not Active |  |  |  |  |
| CCCCOc1ccc(C)cc1[C@H]1C[C@@H]1CN.Cl (racemic) |  | Not Active | Not Active |  | Not Active |  |  |  |  |
| Cl.NC[C@H]1C[C@@H]1c1ccccc1OCC1CC1 (racemic) |  | Not Active | Not Active |  |  |  |  |  |  |
| COc1ccc(-c2ccc(C)cc2)cc1[C@H]1C[C@@H]1CN.Cl (racemic) |  | Not Active | Not Active |  | Not Active |  |  |  |  |
| NC[C@H]1C[C@@H]1c1cc(F)ccc1OCC1CC1 |  |  |  | 21 |  | 289 |  | 894 |  |
| NC[C@H]1C[C@@H]1c1ccccc1OCC1CC1 | 61 |  |  |  |  |  |  |  |  |
| COc1ccc(-c2cccc(F)c2)cc1[C@H]1C[C@@H]1CN.Cl (racemic) | 59 | Not Active | Not Active | 7240 |  |  |  |  |  |
